Screening results: PubChem, several laboratories
MPTP block – inhibitors of mitochondrial permeability transition pore; isolated mouse mitochondria, Ca2+ swelling absorbance, 30 min; inhibition, % at 10 µM; 1.4% of 360,000 active; AID 602449;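 active means inhibition of 50% or more, scaled per plate between neutral and stimulator controls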;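 further: 0% = DMSO wells given calcium and 100% = 1 mM EGTA wells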
SMARCA2 act – increases SMARCA2 function in MMTV reporter cells. MG213 cells, MMTV-luciferase reporter, dexamethasone, overnight. AID 652017. 1% of 370,000 active. activation, % at 9.1 µM; in the data active means activation above about 7.8%;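 further: 0% = vehicle wells and 100% = reference activator wells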
MC4R antag cAMP – antagonists of human melanocortin 4 receptor (MC4R); P32245; MC4R-expressing cells, MTII-stimulated cAMP, LANCE TR-FRET; inhibition, % at 6.5 µM; 0.48% of 360,000 active; AID 540295;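 active means inhibition above its plate's cutoff, the mean of tested wells on that plate plus 3 SD, cut at about 29% in these data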;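 further: 0% = Melanotan II alone and 100% = Melanotan II plus saturating MCL0020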
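System – human MC4R-expressing U2OS cells · Also added – Melanotan II · Dosing – one concentration, 6.5 µM nominal · Timing – 30-min compound, 1-h challenge, 1-h detection, room temperature · Measured by – Eu-cAMP/anti-cAMP TR-FRET, emission 671 nm · Replicates – singlicate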
MC4R ag barr – agonists of human melanocortin 4 receptor (MC4R) beta-arrestin | 0.98% of 360,000 active | AID 540308 | P32245 | activation, % at 8.9 µM | U2OS MC4R beta-arrestin complementation, luminescence; percent of melanotan II response, DMSO zero;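 active means activation above a per-plate cutoff, the mean activation of sample wells on that plate plus 3 SD, cut at about 8% in these data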
ATG4B inh – blocks human ATG4B protease cleavage of LC3 substrate; ATG4B cleavage of LC3-PLA2, NBD-HPC fluorescence, 1 h; inhibition, % at 8.33 µM; 0.51% of 340,000 active; AID 504462; in the data active means inhibition above about 40%
Target sequence (Q9Y4P1 whole entry, looked up): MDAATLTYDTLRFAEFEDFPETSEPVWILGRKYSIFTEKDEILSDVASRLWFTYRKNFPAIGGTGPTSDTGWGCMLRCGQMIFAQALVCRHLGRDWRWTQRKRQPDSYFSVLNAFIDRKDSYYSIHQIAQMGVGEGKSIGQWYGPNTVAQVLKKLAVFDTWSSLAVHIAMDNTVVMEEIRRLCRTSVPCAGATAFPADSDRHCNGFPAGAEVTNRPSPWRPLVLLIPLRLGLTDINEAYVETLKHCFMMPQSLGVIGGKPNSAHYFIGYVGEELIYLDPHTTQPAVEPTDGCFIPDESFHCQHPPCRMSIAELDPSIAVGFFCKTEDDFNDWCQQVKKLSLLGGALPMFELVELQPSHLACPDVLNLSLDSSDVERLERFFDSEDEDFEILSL
MPTP counter – Rhodamine 123 counter-screen of mitochondrial pore hits. shares compounds with MPTP block. isolated mitochondria, membrane potential, Rhodamine 123 fluorescence. inhibition, % at 10 µM. 78% of 5,000 active. AID 624504; in the data active means inhibition above about 22%;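 further: 0% = DMSO vehicle and 100% = positive control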
MPTP swell DR – MPTP inhibition, dose response swelling confirmation | shares compounds with MPTP block | isolated mitochondria swelling, absorbance | IC50, µM | 58% of 780 active | AID 651561; in the data active means IC50 below about 20 µM
MPTP counter DR – MPTP inhibitor counter-screen activity, dose response | shares compounds with MPTP block | 49% of 780 active | isolated mitochondria counterscreen, fluorescence read-out | IC50, µM; in the data active means IC50 below about 80 µM
The depositor's hits bear a star; / = no result given. An excerpt weighted towards active compounds, which were near 4.1% of everything screened.

SMILES	MPTP block	SMARCA2 act	MC4R antag cAMP	MC4R ag barr	ATG4B inh	MPTP counter	others
CCOC(=O)[C@]12CCCC3=C1N(CCC3)C(=O)[C@@H](CC(=O)NCCC(C)C)C2	/	-1.1	/	/	/	/
Cn1c(/C=N/Nc2nc3ccccc3[nH]2)nc2ccccc21	0.6	4.8	1.8	-4.0	-7.9	/
Cn1c(SCC(=O)Nc2ccc3nc(SCC(=O)N4CCCC4)sc3c2)nnc1-c1ccccc1	/	-0.3	/	/	-4.3	/
COC(=O)c1cc(S(=O)(=O)N2CCN(c3ccccc3F)CC2)c[nH]1	0.8	-0.4	0.7	-0.1	0.1	/
COc1ccc(C)c2sc(N(CCCN(C)C)C(=O)CS(=O)(=O)c3ccc(F)cc3)nc12	85.4*	-0.1	4.3	-3.2	-5.2	-17.9	MPTP swell DR=5.7*;MPTP counter DR=>80
COCCCN(C(=S)Nc1cc(Cl)cc(Cl)c1)C(C)c1ccncc1 (stereo unspecified)	92.6*	-4.1	13.2	2.1	-2.9	99.2*
CCOC(=O)C1CCN(C(=O)Nc2cc(Cl)cc(Cl)c2)CC1	77.5*	-3.4	8.4	-0.7	-0.2	91.9*
CCCCS(=O)(=O)N1CCCc2nc(-c3ccc(F)cc3)ccc21	/	-2.2	/	/	/	/
CC(=O)C1=C(C)N(Cc2ccc(F)cc2)C(=S)NC1c1ccccc1 (stereo unspecified)	/	-2.0	/	/	/	/
O=C(Nc1cccc(Cl)c1)ON=C1c2ccccc2-c2ccccc21	86.2*	0.9	5.8	2.6	-9.7	86.7*
CC(=O)C1=C(C)N(Cc2ccc(Br)cc2)C(=S)NC1c1cccc(F)c1 (stereo unspecified)	/	0.2	/	/	/	/
O=C(NCCCCCCOC1=NS(=O)(=O)c2ccccc21)C(=O)Nc1ccccc1	73.0*	-1.1	2.7	-1.7	6.3	67.8*
Cc1cc(C)cc(NCc2cc(=O)oc3cc(-c4ccccc4)c(O)cc23)c1	11.7	-3.3	5.0	3.8	-1.6	/
CC(C)(C)c1cc(C(=O)NN)n(Cc2ccc(F)cc2)n1	1.7	-0.7	10.8	1.5	-10.8	/
Cc1[nH]c(=O)[nH]c(=O)c1S(=O)(=O)Nc1ccc(Cl)c([N+](=O)[O-])c1	-1.3	1.5	11.7	-0.3	7.5	/
O=[N+]([O-])c1cc(-c2n[nH]c(-c3ccccc3)n2)cc([N+](=O)[O-])c1	71.9*	-0.9	-0.7	5.0	4.8	8.8	MPTP swell DR=19.8*;MPTP counter DR=<2.5*
COC(=O)CSc1nnc(-c2n[nH]c3c2CCC3)n1N	/	-4.5	/	/	/	/
O=C(NCc1cccs1)C1CCC(CNS(=O)(=O)c2cccc3cccnc23)CC1 (stereo unspecified)	/	-7.3	/	/	/	/
O=C1CCc2ccc(OCCCCN3CCN(c4cccc(Cl)c4Cl)CC3)cc2N1	79.7*	-3.0	4.8	6.9	-0.4	20.3*
Cc1ccc(C(NC(=O)CN2C(=O)NC3(CCCC3)C2=O)c2ccccc2)cc1 (stereo unspecified)	-0.6	-3.4	-0.6	0.4	0.6	/
O=C1CC2(CCCC2)CC(=O)N1c1ccccc1	0.3	-3.6	12.7	-1.6	-5.3	/
Cc1cccc(N(O)C(=O)Nc2cccc(Cl)c2)c1	64.4*	2.8	-7.0	-1.0	6.5	83.8*
O=C(Nc1cccc(Cl)c1)NC1CCCCC1	82.6*	3.1	-1.7	0.4	20.3	73.1*
CCN(CC)c1ccc(C(=O)O)cc1	0.6	-1.2	13.3	0.8	-6.0	/
c1ccc2c(c1)oc1c(NCc3ccc4c(c3)OCO4)ncnc12	84.5*	/	-0.8	-1.0	1.9	109.9*
SMILES	MPTP block	SMARCA2 act	MC4R antag cAMP	MC4R ag barr	ATG4B inh	MPTP counter	others
COc1cc(CNCc2ccncc2)cc(Br)c1OCc1ccccc1F	94.1*	-3.6	-0.2	1.4	7.1	65.5*
Cc1cc(C)c(O)c(-c2cc(C(=O)Nc3ccc(S(=O)(=O)N4CCOCC4)cc3)[nH]n2)c1	92.8*	-1.7	9.4	-3.3	-10.4	64.3*
Cc1sc2ncnc(N3CCN(S(=O)(=O)c4ccc(Br)cc4)CC3)c2c1C	92.8*	0.1	11.3	-3.3	5.6	109.6*
CC(C)C(N)c1csc(NC(=O)Nc2ccc(OC(F)(F)F)cc2)n1 (stereo unspecified)	70.4*	-3.4	-10.5	0.5	/	88.2*
Cc1sc2ncnc(N3CCN(CCOc4ccc(Cl)cc4)CC3)c2c1C	100.2*	-6.0	-8.2	5.1	-1.1	101.8*
COC(=O)[C@]12C[C@H](CC(=O)NCc3ccc(C)o3)C(=O)N(CCC3=CCCCC3)C1=C[C@H](C(C)C)O[C@@H]2C1CC1	/	-3.6	/	/	/	/
C=CCOc1ccc(/C=C/C(=O)OCC(=O)NCCc2ccccc2)cc1	0.2	-3.9	1.4	-0.2	3.9	/
Cc1occc1C(=O)Nc1nccs1	0.8	3.2	5.9	-1.7	-9.9	/
CCn1c(CNC(=O)COc2ccc(C(C)C)cc2)nnc1SCC(=O)Nc1ccccc1C(C)C	53.2*	0.3	14.1	2.8	-23.0	57.2*
CS(=O)(=O)Nc1ccccc1C(=O)Nc1cc(Cl)cc(Cl)c1	97.3*	1.7	-0.8	-1.9	10.8	83.0*
N#C/C(=C/c1ccc(N2CCCC2)c([N+](=O)[O-])c1)c1nc2ccccc2[nH]1	53.1*	-2.4	18.7	1.8	0.5	34.7*
C[C@@H]1C=CCCO[C@]12C(=O)N(Cc1ccc(Br)cc1)c1cccc(Br)c12	/	-4.2	/	/	/	/
Cc1ccccc1CN1CCCCC(NC(=O)C2CCCC2)C1=O (stereo unspecified)	/	-1.0	/	/	/	/
CCCN(CC1CC1)C(=O)CN1C(=O)C2CCCCN2C(=O)c2ccccc21 (stereo unspecified)	/	3.4	/	/	/	/
Cc1cc(-c2n[nH]c(=S)n2N=Cc2c3ccccc3cc3ccccc23)n[nH]1	/	-4.0	/	/	/	/
CC(C)(C)n1ncc(Oc2ccccc2[N+](=O)[O-])c(Cl)c1=O	85.9*	-5.4	3.0	1.1	2.6	34.2*
Cc1cc(Cl)ccc1NC(=S)NCCC(c1ccccc1)c1ccccc1	99.6*	-5.2	4.3	2.0	1.1	97.2*
Cc1cc(CN(C)C(=O)c2cc(COc3ccc4ncccc4c3)on2)on1	96.2*	-5.3	-1.7	-3.7	-10.6	72.5*
O=c1c2ccccc2n(Cc2ccno2)n1[C@@H](Cc1ccccc1)Cn1cc(C2CCCC2)nn1	/	-3.2	/	/	/	/
